Laboratory results: ChEMBL document CHEMBL1139324, “Chemical modification and biological evaluation of new semisynthetic derivatives of 28,29-Didehydronystatin A1 (S44HP), a genetically engineered antifungal polyene macrolide antibiotic” (J Med Chem, 2009)
Values after ≈ are worked out from the molar mass of the structure shown.

Assays:
Candida albicans = assay: Antifungal activity against Candida albicans ATCC 14053 after 48 hrs by broth microdilution method; format: functional; settings: ATCC 14053, 48 h
Procedure, shortened: (§1)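 Yeast susceptibility by broth microdilution per NCCLS M27-A in 96-well plates. MIC is the lowest concentration inhibiting growth. Where repeat runs fully coincided, a single value is reported.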

Vanrija humicola = assay: Antifungal activity against Cryptococcus humicolus ATCC 9949 after 48 hrs by broth microdilution method; format: functional; settings: ATCC 9949, 48 h; procedure, shortened: as §1
Aspergillus niger = assay: Antifungal activity against Aspergillus niger ATCC 16404 after 48 hrs by broth microdilution method; format: functional; settings: ATCC 16404, 48 h
Procedure, shortened: (§2)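 Susceptibility of filamentous fungi (molds) by broth microdilution per NCCLS M38-A in 96-well microplates. The MIC is read as the lowest inhibitory concentration. It is given as one number when replicate data fully agreed.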

Fusarium oxysporum = assay: Antifungal activity against Fusarium oxysporum VKM F-140 after 48 hrs by broth microdilution method; format: functional; procedure, shortened: as §2
[1] = Toxicity against human erythrocytes assessed as hemolytic activity at 5 ug/ml; format: cell-based, Erythrocyte; settings: read-out: Activity
Procedure, shortened: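 Lysis of erythrocytes in defibrinated human blood was measured under buffered conditions with compound at 5 µg/mL. Percent hemolysis is the mean of blood samples from two donors.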

Compound	MIC (Candida albicans)	MIC (Vanrija humicola)	MIC (Aspergillus niger)	MIC (Fusarium oxysporum)	hemolysis at 5 ug/ml [1]
CNC(=O)[C@H]1[C@@H]2C[C@@H](O[C@H]3O[C@@H](C)[C@H](O)[C@@H](N)[C@H]3O)/C=C/C=C/C=C/C=C/C=C/C=C/C=C/[C@H](C)[C@@H](O)[C@@H](C)[C@H](C)OC(=O)C[C@H](O)C[C@H](O)C[C@H](O)CC[C@@H](O)[C@H](O)C[C@](O)(C[C@@H]1O)O2	2 µg/mL (≈ 2.13 µM)	1 µg/mL (≈ 1.07 µM)	2 µg/mL (≈ 2.13 µM)	8 µg/mL (≈ 8.54 µM)	5%
C[C@@H]1[C@H](O)[C@@H](C)/C=C/C=C/C=C/C=C/C=C/C=C/C=C/[C@H](O[C@H]2O[C@@H](C)[C@H](O)[C@@H](N)[C@H]2O)C[C@@H]2O[C@](O)(C[C@@H](O)[C@H](O)CC[C@@H](O)C[C@@H](O)C[C@@H](O)CC(=O)O[C@H]1C)C[C@H](O)[C@H]2C(N)=O	2 µg/mL (≈ 2.17 µM)	2 µg/mL (≈ 2.17 µM)	4 µg/mL (≈ 4.33 µM)	4 µg/mL (≈ 4.33 µM)	8%
C[C@@H]1[C@H](O)[C@@H](C)/C=C/C=C/C=C/C=C/C=C/C=C/C=C/[C@H](O[C@H]2O[C@@H](C)[C@H](O)[C@@H](N)[C@H]2O)C[C@@H]2O[C@](O)(C[C@@H](O)[C@H](O)CC[C@@H](O)C[C@@H](O)C[C@@H](O)CC(=O)O[C@H]1C)C[C@H](O)[C@H]2C(=O)N[C@H]1[C@H](O)[C@@H](O)[C@H](CO)O[C@H]1O	1 µg/mL (≈ 0.921 µM)	1 µg/mL (≈ 0.921 µM)	2 µg/mL (≈ 1.84 µM)	8 µg/mL (≈ 7.37 µM)	3%
C[C@@H]1[C@H](O)[C@@H](C)/C=C/C=C/C=C/C=C/C=C/C=C/C=C/[C@H](O[C@H]2O[C@@H](C)[C@H](O)[C@@H](N)[C@H]2O)C[C@@H]2O[C@](O)(C[C@@H](O)[C@H](O)CC[C@@H](O)C[C@@H](O)C[C@@H](O)CC(=O)O[C@H]1C)C[C@H](O)[C@H]2C(=O)NCCO	2 µg/mL (≈ 2.07 µM)	4 µg/mL (≈ 4.14 µM)	4 µg/mL (≈ 4.14 µM)	4 µg/mL (≈ 4.14 µM)	3%
C[C@@H]1[C@H](O)[C@@H](C)/C=C/C=C/C=C/C=C/C=C/C=C/C=C/[C@H](O[C@H]2O[C@@H](C)[C@H](O)[C@@H](NC[C@]3(O)OC[C@@H](O)[C@@H](O)[C@@H]3O)[C@H]2O)C[C@@H]2O[C@](O)(C[C@@H](O)[C@H](O)CC[C@@H](O)C[C@@H](O)C[C@@H](O)CC(=O)O[C@H]1C)C[C@H](O)[C@H]2C(=O)O	1 µg/mL (≈ 0.921 µM)	1 µg/mL (≈ 0.921 µM)	2 µg/mL (≈ 1.84 µM)	8 µg/mL (≈ 7.36 µM)	5%
C[C@@H]1[C@H](O)[C@@H](C)/C=C/C=C/C=C/C=C/C=C/C=C/C=C/[C@H](O[C@H]2O[C@@H](C)[C@H](O)[C@@H](N)[C@H]2O)C[C@@H]2O[C@](O)(C[C@@H](O)[C@H](O)CC[C@@H](O)C[C@@H](O)C[C@@H](O)CC(=O)O[C@H]1C)C[C@H](O)[C@H]2C(=O)NC(C)(CO)CO	4 µg/mL (≈ 3.96 µM)	4 µg/mL (≈ 3.96 µM)	4 µg/mL (≈ 3.96 µM)	16 µg/mL (≈ 15.8 µM)	
C[C@@H]1[C@H](O)[C@@H](C)/C=C/C=C/C=C/C=C/C=C/C=C/C=C/[C@H](O[C@H]2O[C@@H](C)[C@H](O)[C@@H](N)[C@H]2O)C[C@@H]2O[C@](O)(C[C@@H](O)[C@H](O)CC[C@@H](O)C[C@@H](O)C[C@@H](O)CC(=O)O[C@H]1C)C[C@H](O)[C@H]2C(=O)NC1C2CC3CC(C2)CC1C3 (some centres not stated)	4 µg/mL (≈ 3.78 µM)	4 µg/mL (≈ 3.78 µM)	4 µg/mL (≈ 3.78 µM)	8 µg/mL (≈ 7.57 µM)	
COC(=O)[C@H](C)NC(=O)[C@H]1[C@@H]2C[C@@H](O[C@H]3O[C@@H](C)[C@H](O)[C@@H](N)[C@H]3O)/C=C/C=C/C=C/C=C/C=C/C=C/C=C/[C@H](C)[C@@H](O)[C@@H](C)[C@H](C)OC(=O)C[C@H](O)C[C@H](O)C[C@H](O)CC[C@@H](O)[C@H](O)C[C@](O)(C[C@@H]1O)O2	2 µg/mL (≈ 1.98 µM)	2 µg/mL (≈ 1.98 µM)	4 µg/mL (≈ 3.96 µM)	8 µg/mL (≈ 7.93 µM)	
C[C@@H]1[C@H](O)[C@@H](C)/C=C/C=C/C=C/C=C/C=C/C=C/C=C/[C@H](O[C@H]2O[C@@H](C)[C@H](O)[C@@H](NCCCN)[C@H]2O)C[C@@H]2O[C@](O)(C[C@@H](O)[C@H](O)CC[C@@H](O)C[C@@H](O)C[C@@H](O)CC(=O)O[C@H]1C)C[C@H](O)[C@H]2C(=O)O	2 µg/mL (≈ 2.04 µM)	4 µg/mL (≈ 4.08 µM)	4 µg/mL (≈ 4.08 µM)	4 µg/mL (≈ 4.08 µM)	45%
C[C@@H]1[C@H](O)[C@@H](C)/C=C/C=C/C=C/C=C/C=C/C=C/C=C/[C@H](O[C@H]2O[C@@H](C)[C@H](O)[C@@H](NCc3ccc(N(C)C)cc3)[C@H]2O)C[C@@H]2O[C@](O)(C[C@@H](O)[C@H](O)CC[C@@H](O)C[C@@H](O)C[C@@H](O)CC(=O)O[C@H]1C)C[C@H](O)[C@H]2C(=O)O	2 µg/mL (≈ 1.89 µM)	2 µg/mL (≈ 1.89 µM)	4 µg/mL (≈ 3.78 µM)	> 16 µg/mL	
C[C@@H]1[C@H](O)[C@@H](C)/C=C/C=C/C=C/C=C/C=C/C=C/C=C/[C@H](O[C@H]2O[C@@H](C)[C@H](O)[C@@H](NCc3ccccc3S(=O)(=O)O)[C@H]2O)C[C@@H]2O[C@](O)(C[C@@H](O)[C@H](O)CC[C@@H](O)C[C@@H](O)C[C@@H](O)CC(=O)O[C@H]1C)C[C@H](O)[C@H]2C(=O)O	4 µg/mL (≈ 3.66 µM)	4 µg/mL (≈ 3.66 µM)	4 µg/mL (≈ 3.66 µM)	> 16 µg/mL	
C[C@@H]1[C@H](O)[C@@H](C)/C=C/C=C/C=C/C=C/C=C/C=C/C=C/[C@H](O[C@H]2O[C@@H](C)[C@H](O)[C@@H](NC[C@]3(O)OC[C@@H](O)[C@@H](O[C@@H]4O[C@H](CO)[C@H](O)[C@H](O)[C@H]4O)[C@@H]3O)[C@H]2O)C[C@@H]2O[C@](O)(C[C@@H](O)[C@H](O)CC[C@@H](O)C[C@@H](O)C[C@@H](O)CC(=O)O[C@H]1C)C[C@H](O)[C@H]2C(=O)O	2 µg/mL (≈ 1.6 µM)	2 µg/mL (≈ 1.6 µM)	2 µg/mL (≈ 1.6 µM)	8 µg/mL (≈ 6.41 µM)	4%

More lines, main results first:

MIC (Candida albicans)	MIC (Vanrija humicola)	MIC (Aspergillus niger)	MIC (Fusarium oxysporum)	Compound	hemolysis at 5 ug/ml [1]
2 µg/mL (≈ 1.95 µM)	2 µg/mL (≈ 1.95 µM)	2 µg/mL (≈ 1.95 µM)	4 µg/mL (≈ 3.9 µM)	COC(=O)[C@H](CO)NC(=O)[C@H]1[C@@H]2C[C@@H](O[C@H]3O[C@@H](C)[C@H](O)[C@@H](N)[C@H]3O)/C=C/C=C/C=C/C=C/C=C/C=C/C=C/[C@H](C)[C@@H](O)[C@@H](C)[C@H](C)OC(=O)C[C@H](O)C[C@H](O)C[C@H](O)CC[C@@H](O)[C@H](O)C[C@](O)(C[C@@H]1O)O2	14%
2 µg/mL (≈ 1.95 µM)	2 µg/mL (≈ 1.95 µM)	4 µg/mL (≈ 3.9 µM)	4 µg/mL (≈ 3.9 µM)	COC(=O)C(CO)NC(=O)[C@H]1[C@@H]2C[C@@H](O[C@H]3O[C@@H](C)[C@H](O)[C@@H](N)[C@H]3O)/C=C/C=C/C=C/C=C/C=C/C=C/C=C/[C@H](C)[C@@H](O)[C@@H](C)[C@H](C)OC(=O)C[C@H](O)C[C@H](O)C[C@H](O)CC[C@@H](O)[C@H](O)C[C@](O)(C[C@@H]1O)O2 (some centres not stated)	4%
2 µg/mL (≈ 1.93 µM)	2 µg/mL (≈ 1.93 µM)	4 µg/mL (≈ 3.86 µM)	8 µg/mL (≈ 7.71 µM)	COC(=O)[C@@H](NC(=O)[C@H]1[C@@H]2C[C@@H](O[C@H]3O[C@@H](C)[C@H](O)[C@@H](N)[C@H]3O)/C=C/C=C/C=C/C=C/C=C/C=C/C=C/[C@H](C)[C@@H](O)[C@@H](C)[C@H](C)OC(=O)C[C@H](O)C[C@H](O)C[C@H](O)CC[C@@H](O)[C@H](O)C[C@](O)(C[C@@H]1O)O2)C(C)C	
1 µg/mL (≈ 0.921 µM)	1 µg/mL (≈ 0.921 µM)	2 µg/mL (≈ 1.84 µM)	8 µg/mL (≈ 7.36 µM)	C[C@@H]1[C@H](O)[C@@H](C)/C=C/C=C/C=C/C=C/C=C/C=C/C=C/[C@H](O[C@H]2O[C@@H](C)[C@H](O)[C@@H](NC[C@]3(O)OC[C@@H](O)[C@H](O)[C@@H]3O)[C@H]2O)C[C@@H]2O[C@](O)(C[C@@H](O)[C@H](O)CC[C@@H](O)C[C@@H](O)C[C@@H](O)CC(=O)O[C@H]1C)C[C@H](O)[C@H]2C(=O)O	8%
4 µg/mL (≈ 3.63 µM)	4 µg/mL (≈ 3.63 µM)	4 µg/mL (≈ 3.63 µM)	> 16 µg/mL	C[C@@H]1[C@H](O)[C@@H](C)/C=C/C=C/C=C/C=C/C=C/C=C/C=C/[C@H](O[C@H]2O[C@@H](C)[C@H](O)[C@@H](N)[C@H]2O)C[C@@H]2O[C@](O)(C[C@@H](O)[C@H](O)CC[C@@H](O)C[C@@H](O)C[C@@H](O)CC(=O)O[C@H]1C)C[C@H](O)[C@H]2C(=O)N(C)CC(O)C(O)C(O)C(O)CO (some centres not stated)	
8 µg/mL (≈ 7.6 µM)	8 µg/mL (≈ 7.6 µM)	16 µg/mL (≈ 15.2 µM)	> 16 µg/mL	C[C@@H]1[C@H](O)[C@@H](C)/C=C/C=C/C=C/C=C/C=C/C=C/C=C/[C@H](O[C@H]2O[C@@H](C)[C@H](O)[C@@H](NC(=O)C(N)CCCCN)[C@H]2O)C[C@@H]2O[C@](O)(C[C@@H](O)[C@H](O)CC[C@@H](O)C[C@@H](O)C[C@@H](O)CC(=O)O[C@H]1C)C[C@H](O)[C@H]2C(=O)O (some centres not stated)	
